Screening results deposited in PubChem by Broad Institute.
F508del corr: correctors of CFTR F508del function in bronchial epithelial cells | CFBE cells, YFP halide quenching; stimulated with forskolin plus potentiator P3; % fluorescence drop versus neutral controls | activity (quench increase), % at 7.58 µM | actives 0.36% (n = 350,000);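 active = mean added fluorescence quench of at least 8% versus neutral control, with both replicates also reaching 8%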;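 also: cells transiently co-express mutant CFTR-F508del with the halide-sensitive YFP; corrector assay measuring rescue of mutant channel to the surface after 24 h compound exposure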
HIV Env fusion: inhibitors of HIV Env-mediated cell fusion; AID 651610; inhibition, % at 12.3 µM; actives 1.1% (n = 360,000); HeLa-JRFL Env/CEM21 cell fusion, luciferase;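 active = mean replicate inhibition score of at least 50 and every replicate individually at or above 50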;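 also: 0% = plate neutral controls and 100% = maraviroc near 300 nM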
FGF22 binding: binders of recombinant human FGF22 by thermal shift. Q9HCT0. SYPRO orange fluorescence; percent of sucrose octasulfate shift, DMSO zero. activity (Tm shift, normalised), % at 9.99 µM. actives 1.5% (n = 340,000);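 active = mean Tm shift, scaled 0 neutral to 100 positive control, at about 1.3% or above, every replicate too, limit read from the data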
S100A4 inh HTS: blocks human S100A4 binding to myosin IIA peptide | actives 0.14% (n = 360,000) | AID 652163 | S100A4/TAMRA-MyoIIA peptide fluorescence polarization | P26447 | inhibition, % at 10.7 µM;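 active = mean inhibition of at least 70% across replicates, with every replicate also reaching that level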
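Material: S100A4 monomer protein / Buffer or medium: 50 mM HEPES pH 7.2, 10 mM CaCl2, 100 mM KCl / Times: 5 min incubation before reading / Benchmarks: neutral control DMSO, positive control TFP / Reagent: labelled myosin peptide probe, 5 nM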
E-selectin induc: E-selectin induction on HUVECs | actives 0.37% (n = 260,000) | HUVEC E-selectin immunofluorescence imaging; normalized: neutral wells 0, TNF-alpha wells 100 | P16581 | activation, % at 7.58 µM;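 active = mean E-selectin-positive cell signal at least 10% of the positive control, reached in at least 60% of replicates, without over 20% cell loss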
Target sequence (P16581 whole entry, looked up): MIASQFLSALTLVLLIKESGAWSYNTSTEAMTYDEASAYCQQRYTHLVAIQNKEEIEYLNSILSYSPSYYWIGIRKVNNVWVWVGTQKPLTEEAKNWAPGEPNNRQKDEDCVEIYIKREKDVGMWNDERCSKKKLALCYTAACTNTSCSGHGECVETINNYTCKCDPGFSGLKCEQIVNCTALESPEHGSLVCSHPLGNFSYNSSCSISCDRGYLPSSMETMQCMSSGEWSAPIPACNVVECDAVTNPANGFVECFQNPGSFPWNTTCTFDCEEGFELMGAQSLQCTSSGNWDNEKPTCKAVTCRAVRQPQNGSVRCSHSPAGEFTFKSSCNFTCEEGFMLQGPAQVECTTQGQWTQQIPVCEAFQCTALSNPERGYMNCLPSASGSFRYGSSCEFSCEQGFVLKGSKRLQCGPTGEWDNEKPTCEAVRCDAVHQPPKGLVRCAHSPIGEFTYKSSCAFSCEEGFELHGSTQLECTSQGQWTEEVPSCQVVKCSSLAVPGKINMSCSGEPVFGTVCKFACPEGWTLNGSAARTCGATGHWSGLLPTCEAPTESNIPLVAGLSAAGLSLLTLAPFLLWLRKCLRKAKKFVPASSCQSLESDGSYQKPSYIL
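Material: HUVEC primary endothelial cells; Amount: 3,000 cells per well; Dosing: single concentration; Medium: EGM-2 growth medium on 0.1% gelatin-coated wells; Read-out basis: percent E-selectin-positive cells; Signal: immunofluorescence imaging; Control set: TNF-alpha, DMSO.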
The depositor's hits bear a star; ? = inconclusive; · = not tested or not shown; [ ] = another dose, or the depositor's remark. Hits are enriched below; roughly 2.7% of the tested compounds scored in any of these assays.

SMILES	F508del corr	HIV Env fusion	FGF22 binding	S100A4 inh HTS	E-selectin induc
C[C@H]1CN([C@@H](C)CO)C(=O)c2cccc(NC(=O)CCCCCC(=O)Nc3ccccc3N)c2O[C@@H]1CN(C)C(=O)Nc1ccc(C(F)(F)F)cc1	0	·	0	-5	·
CCOC(=O)c1cc2c(n(-c3ccc(Cl)cc3)c1=O)CCCC2=O	-5	17	44*	-4	·
S=c1nn[nH]c2ccccc12	1	·	43*	-2	0
COc1ccc(-c2noc(CCCCC(=O)N3CCN(c4cc(C)ccc4C)CC3)n2)cc1	2	68*	0	0	·
O=C(C1CCC1)N1CC[C@@H]2[C@@H](CO)Nc3ccc(C#Cc4cccc(F)c4)cc3[C@@H]21	0	·	0	-14	7
CNC[C@H]1OCCCC[C@@H](C)Oc2ccc(NS(=O)(=O)c3ccc(OC)cc3)cc2C(=O)N([C@@H](C)CO)C[C@@H]1C	1	-14[16.7 µM]	·	·	0
CCCC(=O)Nc1ccc2c(c1)C(=O)N(C)C[C@H](OC)[C@@H](C)CN(C(=O)CC)[C@H](C)CO2	1	·	·	·	0
COc1ccc(C(=O)CSc2nnc(CN3CCCC3)n2-c2ccc(F)cc2)c(OC)c1	-4	1	44*	0	·
C[C@@H]1CN([C@@H](C)CO)C(=O)c2cc(NC(=O)c3ccncc3)ccc2O[C@@H]1CN(C)Cc1ccc(Cl)c(Cl)c1	1	11[16.7 µM]	·	-1	0
CCC(=O)N(C)C[C@H]1Oc2ncc(/C=C/c3ccccc3)cc2C(=O)N([C@H](C)CO)C[C@@H]1C	1	-13[16.7 µM]	0	19	0
CN(C(=O)c1ccc(S(=O)(=O)c2cccc(Cl)c2)c([N+](=O)[O-])c1)C1CCCCC1	·	59*	·	·	·
CC(C)c1ccc(NC(=S)NNC(=O)C2CC2)cc1	1	-5	0	0	2
CCCC(=O)Nc1cc(C(=O)O)ccc1Sc1ccc(C)cc1	-1	3	43*	2	5
CC(=O)Nc1sc2c(c1-c1nc3ccccc3s1)CN(C(C)C)CC2	24*	?	0	-3	1
C[C@H](CO)N1C[C@H](C)[C@@H](CN(C)Cc2ccc(Cl)c(Cl)c2)OCCCC[C@H](C)Oc2ccc(NS(=O)(=O)c3ccc(F)cc3)cc2C1=O	5	78*[16.7 µM]	0	-4	0
CC#CCOCC1CN(C)C(=O)O1 (stereo not given)	-4	·	43*	-1	0
COc1ccc(C(=O)C/C(=C\C(=O)c2ccc(C)cc2)c2ccccc2)cc1	·	103*	·	·	·
CCCC(=O)Nc1ccc2c(c1)OC[C@@H](C)N(C(=O)C1CCCC1)C[C@@H](C)[C@@H](OC)CN(C)C2=O	-3	-2[16.7 µM]	0	11	0
Cc1noc(C)c1NC(=O)N(C)C[C@H]1Oc2c(NC(=O)NC(C)C)cccc2C(=O)N([C@H](C)CO)C[C@H]1C	0	10[16.7 µM]	0	5	-3
FC(F)(F)c1ccccc1Cc1c(-c2cccc(Br)c2)nc2ccc(Br)cn12	-2	22	20*	20	1
COc1ccc(-c2cc(=O)oc3cc(OC(=O)C4CCCCC4)c(Cl)cc23)cc1	0	66*	·	1	?
CCCC12CN3CC(C)(CN(C1)C3c1ccc([N+](=O)[O-])o1)C2=O (stereo not given)	0	15	0	-10	3
COc1cc([N+](=O)[O-])ccc1NC(=O)/C=C\C(=O)O	-1	2	0	1	·
COc1ccc(C2=NNC(=Nc3cc(S(=O)(=O)N(C)C)ccc3C)SC2)c(OC)c1	0	67*	0	9	4
COc1ccc(S(=O)(=O)N(C)C[C@H]2Oc3ncc(/C=C/c4ccccc4)cc3C(=O)N([C@@H](C)CO)C[C@@H]2C)cc1	-2	33[16.7 µM]	0	-4	1
SMILES	F508del corr	HIV Env fusion	FGF22 binding	S100A4 inh HTS	E-selectin induc
COc1ccccc1NC(=O)N1C[C@@H](O)COC[C@H]2O[C@H](CC(=O)NCc3ccccc3)CC[C@@H]21	-1	-1[16.7 µM]	0	2	0
COc1ccccc1-c1cn(CC[C@H]2CC[C@H](NC(=O)C3CCCC3)[C@H](CO)O2)nn1	-5	·	·	-31	0
C[C@H](CO)N1C[C@H](C)[C@H](CN(C)Cc2ccc(-c3ccccc3)cc2)Oc2ccc(NS(=O)(=O)c3ccc(Cl)cc3)cc2C1=O	3	-13[16.7 µM]	0	1	0
C[C@@H]1CN([C@@H](C)CO)C(=O)Cc2cc(NC(=O)c3ccncc3)ccc2O[C@@H]1CN(C)S(=O)(=O)c1cn(C)cn1	0	·	1	2	321*
Cc1ccc(NCC(=O)N2CCN(S(=O)(=O)c3ccccc3)CC2)cc1F	-3	-25	0	0	32*
NCC[C@H]1CC[C@H](NC(=O)C2CC2)[C@H](CO)O1	1	·	·	11	0
CCN(CC)CCn1c(=N)n(CC(O)COc2ccccc2)c2ccccc21 (stereo not given)	1	14	0	3	·
CC(C)Nc1nc(-c2ccccc2CO)c2sccc2n1	2	-4	43*	-2	0
Nc1cc2c(cc1Br)[nH]c(=O)c1ccccc12	1	83*	0	-25	5
Cc1ccc(C(C)C)c(OCCNCc2ccccc2)c1	-3	17	0	-2	0
CC1Sc2ccc(S(=O)(=O)NCCc3ccc(S(N)(=O)=O)cc3)cc2NC1=O (stereo not given)	-1	-35	0	-11	·
CCOC(=O)c1c(NC(=O)CSc2nnnn2C)sc(C)c1-c1ccc(C)cc1	·	81*	·	·	·
CN1CCN(C(=S)Nc2cc(S(=O)(=O)N3CCOCC3)ccc2Cl)CC1	1	-3	0	-3	1
CO[C@H]1CN(C)C(=O)c2ccc(NS(=O)(=O)c3cn(C)cn3)cc2OC[C@@H](C)NC[C@@H]1C	-1	·	1	3	0
C[C@@H]1CN([C@@H](C)CO)C(=O)c2cc(NC(=O)Cn3cnnn3)ccc2O[C@H]1CN(C)Cc1ccc(Oc2ccccc2)cc1	-2	·	0	-8	48*
CCN[C@H]1C[C@H](C)S(=O)(=O)c2sc(S(N)(=O)=O)cc21	2	7	0	4	0
COc1ccc(NC(=O)N(C)C[C@H]2Oc3c(NC(=O)NC4CCCCC4)cccc3C(=O)N([C@H](C)CO)C[C@H]2C)cc1	0	-7[16.7 µM]	-1	88*	0
Cc1ccc(S(=O)(=O)N(C)C[C@H]2Oc3c(NC(=O)Nc4cccc5ccccc45)cccc3C(=O)N([C@H](C)CO)C[C@@H]2C)cc1	2	·	-1	7	0
O=C(N[C@@H]1CC[C@@H](CCNS(=O)(=O)c2cccc(Cl)c2)O[C@H]1CO)c1ccc(F)cc1	-1	13[16.7 µM]	0	-3	0
O=C(Nc1cccc(S(=O)(=O)NCc2ccco2)c1)c1cccc(Cl)c1	2	·	0	-3	200*
CCC/C=C/c1ccc(CN2C(C(C)C)C(=O)N(Cc3cn(CC4CCCCC4)nn3)CCS2(=O)=O)cc1 (stereo not given)	6	68*	0	10	0
C[C@@H]1CCCCO[C@@H](CN(C)Cc2ccccc2)[C@@H](C)CN([C@H](C)CO)C(=O)c2cc(NC(=O)Nc3ccc(C(F)(F)F)cc3)ccc2O1	-3	22[16.7 µM]	0	2	1
